Measured values as given in ChEMBL document CHEMBL1255504, “Functional profiling of p53-binding sites in Hdm2 and Hdmx using a genetic selection system” (Bioorg Med Chem, 2010).
pIC50: −log10 of the molar value. Active and inactive are the calls of the source. The rule behind the calls is not given here. Where a SMILES comes first, the peptide text is derived from it. The star is where a group is joined. Isobutyryl = CC(C)C(=O)*; Piperidide = C1CCN(*)CC1; Cbz = O=C(OCc1ccccc1)*; PhAc = O=C(Cc1ccccc1)*; Boc = CC(C)(C)OC(=O)*; NHBn = c1ccc(CN*)cc1; Piv = CC(C)(C)C(=O)*; NHtBu = CC(C)(C)N*

Legend:
[1] = molecular target: T1, E3 ubiquitin-protein ligase Mdm2 (Homo sapiens, UniProt Q00987); assay: Inhibition of GST-tagged p53 binding to Hdm2 by ELISA
[2] = Solubility of the compound; type: physicochemical
[3] = molecular target: T2, Protein Mdm4 (Homo sapiens) (UniProt O15151); assay: Inhibition of GST-tagged MDMX expressed in Escherichia coli harboring integrated p53-MDMX protein assessed as enhancement of enzyme-p53 interaction by beta-galactosidase assay; design: concentration or dose not given beside the values; settings: concentration not given here
T2 sequence (whole entry): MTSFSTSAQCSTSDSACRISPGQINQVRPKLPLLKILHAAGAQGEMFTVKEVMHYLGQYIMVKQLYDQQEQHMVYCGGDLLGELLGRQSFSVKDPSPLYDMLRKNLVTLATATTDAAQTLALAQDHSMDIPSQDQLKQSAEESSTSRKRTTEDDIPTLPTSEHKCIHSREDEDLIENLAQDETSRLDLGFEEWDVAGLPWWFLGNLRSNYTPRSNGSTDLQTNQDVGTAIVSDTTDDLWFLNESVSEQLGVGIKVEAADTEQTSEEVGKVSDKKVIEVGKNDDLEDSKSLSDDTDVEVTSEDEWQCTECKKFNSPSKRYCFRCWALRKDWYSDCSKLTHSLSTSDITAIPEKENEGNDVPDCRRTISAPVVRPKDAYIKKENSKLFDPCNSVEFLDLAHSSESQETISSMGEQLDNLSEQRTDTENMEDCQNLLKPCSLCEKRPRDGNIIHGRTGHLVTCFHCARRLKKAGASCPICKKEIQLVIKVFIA
How it was run: (§1)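 E. coli reporter strain SNS126 (HIS3-KanR-lacZ) carrying chromosomally integrated DBD-fusion repressor halves (Hdm2–p53 or Hdmx–p53), transformed with SICLOPPS cyclic-peptide constructs and tested in both native and opposite strains. Cells grown on solid LB with 32 µM IPTG plus 9.7 µM L-arabinose; β-galactosidase measured by ONPG hydrolysis. % derepression = percent β-galactosidase enhancement relative to unrepressed (DBD-only) control.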

[4] = molecular target: T2, Protein Mdm4 (Homo sapiens); assay: Inhibition of GST-tagged MDMX expressed in Escherichia coli harboring integrated p53-Hmd2 protein assessed as enzyme-p53 interaction by beta-galactosidase assay; design: concentration or dose not given beside the values; settings: concentration not given here; how it was run: as §1
[5] = molecular target: T2, Protein Mdm4 (Homo sapiens); assay: Inhibition of GST-tagged MDMX expressed in Escherichia coli harboring integrated p53-MDMX protein assessed as enzyme-p53 interaction by beta-galactosidase assay; design: concentration or dose not given beside the values; settings: concentration not given here; how it was run: as §1
[6] = molecular target: T2, Protein Mdm4 (Homo sapiens); assay: Inhibition of GST-tagged MDMX expressed in Escherichia coli harboring integrated p53-Hmd2 protein assessed as blockade of enzyme-p53 interaction by beta-galactosidase assay; settings: concentration not given here; how it was run: as §1
[7] = molecular target: T2, Protein Mdm4 (Homo sapiens); assay: Inhibition of GST-tagged MDMX expressed in Escherichia coli harboring integrated p53-Hmd2 protein assessed as enhancement of enzyme-p53 interaction by beta-galactosidase assay; design: concentration or dose not given beside the values; settings: concentration not given here; how it was run: as §1
[8] = molecular target: T2, Protein Mdm4 (Homo sapiens); assay: Inhibition of GST-tagged MDMX expressed in Escherichia coli harboring integrated p53-MDMX protein assessed as blockade of enzyme-p53 interaction by beta-galactosidase assay; design: concentration or dose not given beside the values; settings: concentration not given here; how it was run: as §1
[9] = molecular target: T1, E3 ubiquitin-protein ligase Mdm2; assay: Inhibition of GST-tagged Hdm2 expressed in Escherichia coli harboring integrated p53-Hmd2 protein assessed as enhancement of enzyme-p53 interaction by beta-galactosidase assay; settings: concentration not given here; how it was run: as §1
Target sequence in this assay (Q00987 whole entry, looked up): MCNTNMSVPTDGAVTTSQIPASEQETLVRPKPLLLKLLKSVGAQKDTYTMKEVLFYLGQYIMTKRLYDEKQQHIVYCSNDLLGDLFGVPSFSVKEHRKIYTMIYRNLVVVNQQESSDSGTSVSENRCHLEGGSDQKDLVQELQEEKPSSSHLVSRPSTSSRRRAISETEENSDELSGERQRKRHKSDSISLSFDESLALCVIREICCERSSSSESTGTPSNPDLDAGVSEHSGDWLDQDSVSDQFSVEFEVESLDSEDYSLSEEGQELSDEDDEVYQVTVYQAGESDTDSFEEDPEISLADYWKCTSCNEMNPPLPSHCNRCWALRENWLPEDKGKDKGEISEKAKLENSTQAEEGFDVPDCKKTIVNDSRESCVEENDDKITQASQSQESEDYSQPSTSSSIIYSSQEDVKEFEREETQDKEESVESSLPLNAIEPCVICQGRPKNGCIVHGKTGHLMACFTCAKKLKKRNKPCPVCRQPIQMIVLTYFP

[10] = molecular target: T1, E3 ubiquitin-protein ligase Mdm2; assay: Inhibition of GST-tagged Hdm2 expressed in Escherichia coli harboring integrated p53-Hmd2 protein assessed as blockade of enzyme-p53 interaction by beta-galactosidase assay; settings: concentration not given here; how it was run: as §1
Target sequence in this assay (Q00987 whole entry, looked up): as above

[11] = molecular target: T1, E3 ubiquitin-protein ligase Mdm2; assay: Inhibition of GST-tagged Hdm2 expressed in Escherichia coli harboring integrated p53-Hmd2 protein assessed as enzyme-p53 interaction by beta-galactosidase assay; settings: concentration not given here; how it was run: as §1
Target sequence in this assay (Q00987 whole entry, looked up): as above

[12] = molecular target: T1, E3 ubiquitin-protein ligase Mdm2; assay: Inhibition of GST-tagged Hdm2 expressed in Escherichia coli harboring integrated p53-MDMX protein assessed as blockade of enzyme-p53 interaction by beta-galactosidase assay; settings: concentration not given here; how it was run: as §1
Target sequence in this assay (Q00987 whole entry, looked up): as above

[13] = molecular target: T1, E3 ubiquitin-protein ligase Mdm2; assay: Inhibition of GST-tagged Hdm2 expressed in Escherichia coli harboring integrated p53-MDMX protein assessed as enzyme-p53 interaction by beta-galactosidase assay; settings: concentration not given here; how it was run: as §1
Target sequence in this assay (Q00987 whole entry, looked up): as above

[14] = molecular target: T1, E3 ubiquitin-protein ligase Mdm2; assay: Inhibition of GST-tagged Hdm2 expressed in Escherichia coli harboring integrated p53-MDMX protein assessed as enhancement of enzyme-p53 interaction by beta-galactosidase assay; settings: concentration not given here; how it was run: as §1
Target sequence in this assay (Q00987 whole entry, looked up): as above

Compound: CC(C)(C)OC(=O)N[C@@H](CCCNC(=N)N)C(=O)N[C@@H](Cc1c[nH]c2ccccc12)C(=O)N[C@@H](Cc1ccccc1)C(=O)N1CCCCC1
- inhibition [1]: inactive

Compound: CC(C)COC(=O)N[C@@H](CCCNC(=N)N)C(=O)N[C@@H](Cc1c[nH]c2ccccc12)C(=O)N[C@@H](Cc1ccccc1)C(=O)NC(C)(C)C
- inhibition [1]: inactive

Compound: CC(C)COC(=O)N[C@@H](CCCNC(=N)N)C(=O)N[C@@H](Cc1c[nH]c2ccccc12)C(=O)N[C@@H](Cc1ccccc1)C(=O)NCc1ccccc1
- inhibition [1]: inactive

Compound: CC(C)(C)OC(=O)N[C@@H](CCCNC(=N)N)C(=O)N[C@@H](Cc1c[nH]c2ccccc12)C(=O)N[C@@H](Cc1ccccc1)C(=O)NCc1ccccc1 (Boc-Arg-Trp-Phe-NHBn)
- inhibition [1]: inactive

Compound: CC(C)(C)NC(=O)[C@H](Cc1ccccc1)NC(=O)[C@H](Cc1c[nH]c2ccccc12)NC(=O)[C@H](CCCNC(=N)N)NC(=O)OC(C)(C)C (Boc-Arg-Trp-Phe-NHtBu)
- inhibition [1]: inactive

Compound: CC(C)[C@H](NC(=O)[C@H](Cc1ccc(O)cc1)NC(=O)[C@H](Cc1ccc(O)cc1)NC(=O)[C@H](Cc1ccccc1)NC(=O)OC(C)(C)C)C(=O)N1CCCCC1 (Boc-FYYV-Piperidide)
- solubility [2]: Insoluble

Compound: CC[C@H](C)[C@H](NC(=O)OC(C)(C)C)C(=O)N[C@@H](Cc1ccccc1)C(=O)N[C@@H](Cc1ccc(O)cc1)C(=O)N[C@@H](Cc1ccc(O)cc1)C(=O)N[C@H](C(=O)N1CCCCC1)C(C)C (Boc-IFYYV-Piperidide)
- solubility [2]: Insoluble

Compound: N=C(N)NCCC[C@H](NC(=O)OCc1ccccc1)C(=O)N[C@@H](Cc1c[nH]c2ccccc12)C(=O)N[C@@H](Cc1ccccc1)C(=O)NCc1ccccc1 (Cbz-Arg-Trp-Phe-NHBn)
- inhibition [1]: inactive

Compound: N=C(N)NCCC[C@H](NC(=O)OCc1ccccc1)C(=O)N[C@@H](Cc1c[nH]c2ccccc12)C(=O)N[C@@H](Cc1ccccc1)C(=O)N1CCCCC1 (Cbz-Arg-Trp-Phe-Piperidide)
- inhibition [1]: inactive

Compound: CC(C)C(=O)N[C@@H](CCCNC(=N)N)C(=O)N[C@@H](Cc1c[nH]c2ccccc12)C(=O)N[C@@H](Cc1ccccc1)C(=O)NCc1ccccc1 (Isobutyryl-Arg-Trp-Phe-NHBn)
- inhibition [1]: inactive

Compound: CC(C)C(=O)N[C@@H](CCCNC(=N)N)C(=O)N[C@@H](Cc1c[nH]c2ccccc12)C(=O)N[C@@H](Cc1ccccc1)C(=O)NC(C)(C)C (Isobutyryl-Arg-Trp-Phe-NHtBu)
- inhibition [1]: inactive

Compound: N=C(N)NCCC[C@H](NC(=O)Cc1ccccc1)C(=O)N[C@@H](Cc1c[nH]c2ccccc12)C(=O)N[C@@H](Cc1ccccc1)C(=O)NCc1ccccc1 (PhAc-Arg-Trp-Phe-NHBn)
- inhibition [1]: inactive

Compound: CC(C)(C)NC(=O)[C@H](Cc1ccccc1)NC(=O)[C@H](Cc1c[nH]c2ccccc12)NC(=O)[C@H](CCCNC(=N)N)NC(=O)Cc1ccccc1 (PhAc-Arg-Trp-Phe-NHtBu)
- inhibition [1]: inactive

Compound: CC(C)(C)C(=O)N[C@@H](CCCNC(=N)N)C(=O)N[C@@H](Cc1c[nH]c2ccccc12)C(=O)N[C@@H](Cc1ccccc1)C(=O)NCc1ccccc1 (Piv-Arg-Trp-Phe-NHBn)
- inhibition [1]: inactive

Compound: CC(C)(C)NC(=O)[C@H](Cc1ccccc1)NC(=O)[C@H](Cc1c[nH]c2ccccc12)NC(=O)[C@H](CCCNC(=N)N)NC(=O)C(C)(C)C (Piv-Arg-Trp-Phe-NHtBu)
- inhibition [1]: inactive

Compound: CC[C@H](C)[C@@H]1NC(=O)[C@H](C)NC(=O)[C@H](C(C)C)NC(=O)[C@H](Cc2ccc(O)cc2)NC(=O)[C@H](Cc2ccc(O)cc2)NC(=O)[C@H](Cc2ccccc2)NC1=O (cyclo(AIFYYV))
- Activity [1]: Dose-dependent effect
- pIC50 [1]: 3.68

Compound: H-CDLRWF-OH
- inhibition [3]: 45%
- inhibition [4]: 37%
- inhibition [5]: 86%
- inhibition [6]: 6%
- inhibition [7]: 4%
- inhibition [8]: 76%

Compound: H-CHLRWL-OH
- inhibition [3]: 34%
- inhibition [4]: 41%
- inhibition [5]: 75%
- inhibition [6]: 10%
- inhibition [7]: 7%
- inhibition [8]: 58%

Compound: H-CIFYYV-OH
- inhibition [9]: 34%
- inhibition [10]: 51%
- inhibition [11]: 67%
- inhibition [12]: 42%
- inhibition [13]: 66%
- inhibition [14]: 24%

Compound: H-CIWWYM-OH
- inhibition [9]: 8%
- inhibition [10]: 12%
- inhibition [11]: 41%
- inhibition [12]: 49%
- inhibition [13]: 70%
- inhibition [14]: 29%

Compound: H-CKAVLF-OH
- inhibition [3]: 30%
- inhibition [4]: 38%
- inhibition [5]: 71%
- inhibition [6]: 7%
- inhibition [7]: 5%
- inhibition [8]: 51%

Compound: H-CLFFNY-OH
- inhibition [3]: 28%
- inhibition [4]: 45%
- inhibition [5]: 69%
- inhibition [6]: 18%
- inhibition [7]: 12%
- inhibition [8]: 47%

Compound: H-CLWWYM-OH
- inhibition [9]: 12%
- inhibition [10]: 18%
- inhibition [11]: 45%
- inhibition [12]: 41%
- inhibition [13]: 65%
- inhibition [14]: 24%

Compound: H-CMFYYI-OH
- inhibition [9]: 12%
- inhibition [10]: 18%
- inhibition [11]: 45%
- inhibition [12]: 37%
- inhibition [13]: 63%
- inhibition [14]: 22%

Compound: H-CRLLDF-OH
- inhibition [3]: 29%
- inhibition [4]: 38%
- inhibition [5]: 70%
- inhibition [6]: 7%
- inhibition [7]: 5%
- inhibition [8]: 49%
